The structures appear in SMILES notation.

The series can be described thus: Toxicity liver stage against HepG2, at 10uM. The class given is cell-based. Set-up: test concentration 10 uM, cell line HepG2-A16-CD81EGFP. Conditions: human, HepG2-A16-CD81EGFP cells; read-out: INHIBITION
Summed up:
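Uninfected HepG2-A16-CD81EGFP cells, 3 × 10^3 per well, 1536-well, plated on prespotted compound at 10 μM final, parasite-free screening media added to match infected plates; puromycin 10 μM positive, DMSO 0.5% negative; run in parallel with 48 h PbLuc assay at 37 °C, 5% CO2; viability by CellTiter-Glo luminescence, normalized to controls.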

Consider `Cc1cc(C(=O)N2CCN(Cc3ccco3)C(CCO)C2)cc(=O)[nH]1` (stereo unspecified), for which the cytotoxicity at 10 µM is -1.5%.
Turning to `Cc1cnc(N2CCC3(CCN(Cc4csc(C)n4)C3=O)C2)nc1` (stereo unspecified), the cytotoxicity at 10 µM was -102%.
For the molecule `COCCN1CCC(CN(Cc2ccncc2)C2CCC2)CC1`, the cytotoxicity at 10 µM is -2.33%.
On to `CC(C)C(Nc1nc(C(F)(F)F)nc2ccccc12)C(=O)O` (stereo unspecified), for which the cytotoxicity at 10 µM was -1.98%.
Next, `Cc1n[nH]c(C)c1-c1cc(-c2ccc[nH]2)nc(N)c1C#N`: 12.4%; `CCCS(=O)(=O)N1CCC(NC(=O)c2cc3ccccc3s2)CC1`: 4.69%; `CC(C)N(CCS(C)(=O)=O)Cc1csc(-c2ccccc2F)n1`: -49.3%.
With `COCCN1CC(c2cc(O)nc(NC(C)C)n2)CC1=O` (stereo unspecified) the figure was -39.7%.
With `O=C(CSc1ccccc1)N1CCC(N2CCCCC2=O)CC1` the figure was 11.2%; with `CN1CCCC2(CCN(C(=O)CCn3cncn3)C2)C1=O` (stereo unspecified), -11%.
In the case of `Cc1cnccc1-c1cc(NCCO)nc2[nH]ccc12`, the cytotoxicity at 10 µM turned out to be 13.8%.
Regarding `CNC(=O)NC(=O)C(C)N1CCN(c2ccc(C#N)cc2F)CC1` (stereo unspecified), the cytotoxicity at 10 µM is 2.83%.
Next, `OC1(c2cn(C3CCN(C4CCSC4)CC3)nn2)CCCC1` (stereo unspecified): 2.13%.
`O=C(c1ccncc1)N1Cc2ccccc2OC2(CCOCC2)C1`: the cytotoxicity at 10 µM was -1.03%.
Turning to `CN(CC(=O)Nc1cc(-n2nnnc2C2CC2)ccc1F)C1CCC1`, the cytotoxicity at 10 µM was determined as 8.83%.
With `Cc1noc(C)c1CN1CC[C@H]2OCC[C@@H](C(=O)N3CCCO3)[C@@H]2C1`, the cytotoxicity at 10 µM is -8.25%.
On to `Cc1cc(CNCc2c(C)nn(C)c2N2CCOCC2)no1`, for which the cytotoxicity at 10 µM is -8.11%.
Consider `Cc1nn(CCO)cc1CN1CCC(N2CCC(O)CC2)CC1`, for which the cytotoxicity at 10 µM was -0.931%.
In the case of `CN1CCc2c(C#N)c(NCc3ccco3)n3cnnc3c2C1`, the cytotoxicity at 10 µM was -13.7%.
Take `Cc1nccc(-c2cccc(NCC(=O)N3CCOC(C)C3)c2)n1` (stereo unspecified): the cytotoxicity at 10 µM was -0.776%.
Next, `CCCc1noc(CN2CCC(NC(=O)c3ccc(C)s3)CC2)n1`: -5.32%; `Cc1ccc(OCc2nc(CNCCn3cccn3)cs2)cc1`: 0.979%; `Cn1ncc2c(N[C@@H]3C[C@H]4CC[C@@H]3C4)nc(-c3ccncc3)nc21`: 5.89%.
Consider `CC(C)CN1CC[C@@H]2[C@@H]1CCN2C(=O)N1CCCC1`, for which the cytotoxicity at 10 µM is -1%.
Consider `Cc1noc(CNc2ccc(C(=O)N3CCCC(C)C3)cc2C)n1` (stereo unspecified), for which the cytotoxicity at 10 µM is -4.07%.
Regarding `CCN1C(=O)[C@H]2CN(Cc3cccnc3)C[C@H]2C12CCN(C(C)=O)CC2`, the cytotoxicity at 10 µM was -1.8%.
With `O=C(c1ccc(Br)o1)N1CCN(Cc2ccc(F)cc2)CC1` the figure was 9.08%.
Turning to `COC(=O)C(c1cc(F)ccc1F)N(C)C(=O)c1ccnc(C)n1` (stereo unspecified), the cytotoxicity at 10 µM is -0.337%.
Next, `CCOC(=O)c1ccc(NC(=O)c2cc3c([nH]c2=O)CCCC3)cc1`: 9.13%; `COCC(=O)N1CCCC1(C)c1nc(C)cc(O)n1` (stereo unspecified): -28.5%.
`O=C(C1CC=CC1)N1CCCn2nnc(CNc3ncccn3)c2C1`: the cytotoxicity at 10 µM was 6.97%.
Consider `CCn1c(C2CCCN(Cc3ccnc4ccccc34)C2)nn(C)c1=O` (stereo unspecified), for which the cytotoxicity at 10 µM was -5.92%.
On to `Cc1nc(CN2CCCC(N(C)Cc3c(C)noc3C)C2)no1` (stereo unspecified), for which the cytotoxicity at 10 µM is -0.866%.
With `CN(Cc1csc(-c2ccccc2)n1)C(=O)CCNS(C)(=O)=O` the figure was 0.571%; with `CC(C)(C)c1nnc2n1C(C(=O)N1CCOCC1)CC2` (stereo unspecified), 1.52%.
As for `COc1ccc(S(=O)(=O)NC(=O)COC2CCCCC2)cc1C`, the cytotoxicity at 10 µM is -3.56%.
Take `OC(COc1ccc(F)cc1)CN1CCC(Cn2cccn2)CC1` (stereo unspecified): the cytotoxicity at 10 µM is -9.07%.
With `CCOCC1CN(CC2CC2)Cc2nn(CC3CC3)cc21` (stereo unspecified) the figure was 0.748%; with `Oc1cc(-c2nccs2)nc(C2CCN(Cc3cccs3)CC2)n1`, 16.7%.
`CC(C)(C)Oc1ccncc1NCc1cscn1`: the cytotoxicity at 10 µM was 15.7%.
With `O=C(c1cccc(Cl)c1)N1CCCC2(CCCNC2)C1` (stereo unspecified) the figure was -152%; with `Cc1ccc([C@H]2CN(C(=O)C3CCC3)C[C@@H]2N)o1`, 7.95%.
On to `CC(CN1CCOC1=O)NC(=O)c1cccc(C#N)c1` (stereo unspecified), for which the cytotoxicity at 10 µM is -8.37%.
Take `COCC1CN(Cc2c(C)noc2C)Cc2ccnn2C1` (stereo unspecified): the cytotoxicity at 10 µM is -89.3%.
With `CCn1cc(CN2CCN(Cc3cccc(OC)c3)C(=O)C2)cc1C#N` the figure was 2.96%.
With `CN(Cc1ccsc1)C(=O)CN1CCOC(Cn2cccn2)C1` (stereo unspecified) the figure was -14.7%; with `Cc1cc(C2CCCN(Cc3cccnc3)C2)n[nH]1` (stereo unspecified), 9%; with `CN1CCOC(CNC(=O)C2(c3cccc(C(F)(F)F)c3)CCCC2)C1` (stereo unspecified), -4.22%.
With `CNc1cncc(C2CCCN2S(=O)(=O)c2ccccc2F)n1` (stereo unspecified), the cytotoxicity at 10 µM was -15.1%.
For the molecule `Cc1ccnc(NC(=O)c2ccc(-n3ncc(C#N)c3N)cc2)c1`, the cytotoxicity at 10 µM is 1.22%.
As for `CCS(=O)(=O)NCCN1CCN(C(C#N)c2ccccc2)CC1` (stereo unspecified), the cytotoxicity at 10 µM is -4.04%.
Regarding `CSCC(C)(O)CNc1cccc(F)c1C#N` (stereo unspecified), the cytotoxicity at 10 µM is 0.462%.
With `Cc1ccc(OC2(C(=O)O)CCN(C/C=C/c3ccco3)CC2)c(C)n1` the figure was 0.449%.
Regarding `c1cnc(-c2nc(CN3CCCN(Cc4cccs4)CC3)cs2)nc1`, the cytotoxicity at 10 µM was -7.66%.
With `COCc1cc(N(C)Cc2ccccn2)nc(C(C)(C)C)n1` the figure was 12.1%.
As for `O=C1[C@H]2CCCC[C@H]2C(=O)N1c1cnn(Cc2cccc(F)c2)c1`, the cytotoxicity at 10 µM is -5.24%.
Next, `Cc1cnc2c(c1NCc1ccncc1)c(=O)n(C)c(=O)n2C`: -10.7%.
Next, `CO[C@@H]1CC[C@H]2[C@H]1OCCN2CC1CC1`: 11.4%.
For `COc1cccc(-c2cnc(C3CCNCC3)cn2)c1`, the cytotoxicity at 10 µM was -30.4%.
With `NC(=O)c1cnn2c1NCC(CNCCCOc1ccccc1F)C2` (stereo unspecified) the figure was -5.56%; with `Cc1nonc1CNC(=O)C(C)Oc1ccccc1F` (stereo unspecified), 2.57%; with `CNc1nc(C(=O)N2CCCn3nc(C(=O)N4CCCC4)cc3C2)cs1`, 4.57%.
Regarding `Cc1noc(C)c1S(=O)(=O)N1CCC(Oc2cccnn2)CC1`, the cytotoxicity at 10 µM is 0.0701%.
With `Cn1nc(CN2CCCC2)c2c1CN(C(=O)Nc1cccc(F)c1)CC2` the figure was 5.98%; with `COC(=O)[C@@H](NC(=O)c1coc(COc2cccc(F)c2F)n1)C(C)C`, 1.31%.
Take `Cc1cc(-c2cnc(NC3CC3)nc2-c2ccoc2)on1`: the cytotoxicity at 10 µM is -25.6%.
On to `COc1cccc(-c2n[nH]cc2-c2nc(CN3CCCC3)no2)c1`, for which the cytotoxicity at 10 µM is -23.2%.
Next, `CCc1nc(C2CCCN(C(=O)NCCOC)C2)no1` (stereo unspecified): -0.775%; `CC(C)N(C)CC(=O)N1CCCC(n2ccnc2)C1` (stereo unspecified): 5.56%.
With `O=C(c1ccsc1)N1C[C@H]2CN(Cc3cccc(F)c3)C(=O)[C@H]2C1` the figure was 0.98%; with `Cc1oncc1C(=O)N1CC[C@H]2[C@@H]1CCC(=O)N2CC1CCOCC1`, 4.33%.
With `COC(=O)c1ncccc1N1CCCC1` the figure was -3.1%.
`N#Cc1cn(C2CC2)c(=O)n(Cc2cc(-c3cccs3)on2)c1=O`: the cytotoxicity at 10 µM is 0.38%.
As for `OCC1(CC2CC2)CCCN(Cc2cnc(N3CCOCC3)nc2)C1` (stereo unspecified), the cytotoxicity at 10 µM is -0.274%.
Regarding `CC(C)(C(=O)N1CCC(CS(N)(=O)=O)CC1)c1ccccc1F`, the cytotoxicity at 10 µM was determined as 6.03%.
Next, `CCC[C@@H](NC(N)=O)C(=O)N1CCc2c(Cl)cccc2C1`: 5.79%; `O=C1NCC(c2ccc(Cl)cc2)Cc2[nH]c(CCN3CCOCC3)nc21` (stereo unspecified): -5.68%; `Cc1noc(C)c1CN1Cc2cn(C)nc2C(COCC2CC2)C1` (stereo unspecified): -73%.
As to `Cc1nc(CCC(N)=O)cc(C2CCCCN2S(C)(=O)=O)n1` (stereo unspecified), the cytotoxicity at 10 µM was -13%.
With `CN1CCN(Cc2ccncc2)C(=O)C12CCN(c1nccs1)CC2` the figure was -2.82%; with `CN1C(=O)C2(CCN(C(=O)c3ccccc3)CC2)c2cc(F)ccc21`, -106%; with `COc1cccc(CNCc2cccnc2)c1`, -1.13%.
With `c1cc(N2CCC3(COCc4cnc(NCC5CC5)nc43)C2)ncn1` (stereo unspecified) the figure was 6.27%; with `O=C(OCc1ccccc1)N1CC[C@H]2CC(CO)O[C@@H]2C1` (stereo partly specified), -97.7%; with `CCN1CCN(c2ccc(NC(C)c3nc(C(C)C)no3)c(C)c2)CC1` (stereo unspecified), -10%.
On to `CCCn1ncc2c(C(=O)Nc3n[nH]c(SC)n3)cc(C3CC3)nc21`, for which the cytotoxicity at 10 µM was 1.52%.
`CCCc1cnc(C)nc1N1CCC2(CC1)CNC(=O)O2`: the cytotoxicity at 10 µM was 44.6%.
Next, `Cn1ccnc1CN1C[C@@H](CN2CCC(CO)CC2)[C@@H](CO)C1`: -15.5%; `C[C@]1(O)CN(Cc2cscn2)CC[C@@H]1Oc1cccc(F)c1`: 7.08%; `O=C(NS(=O)(=O)c1ccccc1Cl)c1cccc2c1OCCO2`: -11%.
Next, `CC(C)C(Sc1nncn1C1CC1)C(=O)NCc1cccnc1` (stereo unspecified): -6.86%; `Cc1cc(CN2CCN(CC(=O)NC3(C#N)CCCCC3)CC2)on1`: 5.83%; `COc1cccc(-c2nccc(C3CCCN3C)n2)c1` (stereo unspecified): 9.27%.
With `N#CC1(NC(=O)c2cc(Cl)ccc2OC(F)F)CCOCC1` the figure was 7.48%.
In the case of `c1ccc(OCc2n[nH]c3c2CN(Cc2cccs2)C3)nc1`, the cytotoxicity at 10 µM is 8.25%.
With `CCC(=O)N1CCC(Oc2ccc(C(=O)NCCN(C)C)cc2Cl)CC1` the figure was 4.12%.

The values above are taken from ChEMBL document CHEMBL4513216, “Probing the Open Global Health Chemical Diversity Library for Multistage-Active Starting Points for Next-Generation Antimalarials” (ACS Infect Dis, 2020).
